# Assays:
# [1] = molecular target: T1, Prostaglandin D2 receptor 2 (Homo sapiens, UniProt Q9Y5Y4); assay: Displacement of [3H]PGD2 from human CRTH2 expressed in chinese hamster CHO cells by liquid scintillation counting; assay type: cell-based
# T1 sequence (Q9Y5Y4 whole entry): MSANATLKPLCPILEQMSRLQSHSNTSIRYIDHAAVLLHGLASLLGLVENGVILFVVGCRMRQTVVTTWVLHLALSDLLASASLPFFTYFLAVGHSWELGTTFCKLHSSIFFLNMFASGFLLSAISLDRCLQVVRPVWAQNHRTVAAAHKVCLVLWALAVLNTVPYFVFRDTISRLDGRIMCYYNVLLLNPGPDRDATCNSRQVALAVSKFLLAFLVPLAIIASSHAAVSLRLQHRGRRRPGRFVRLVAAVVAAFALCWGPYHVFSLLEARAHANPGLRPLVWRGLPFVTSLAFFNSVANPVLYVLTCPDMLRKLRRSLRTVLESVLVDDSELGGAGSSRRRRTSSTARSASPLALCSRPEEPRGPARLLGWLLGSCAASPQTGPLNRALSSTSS
# Outline: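 Scintillation proximity competition assay: 2–5 μg human CRTH2 cell membranes, 1.5 nM [3H]PGD2, WGA-SPA beads, 10 mM HEPES/KOH pH 7.4, 10 mM MnCl2, protease inhibitors, 1% DMSO; 90 min, room temperature, shaking. Nonspecific binding defined with 1 μM PGD2. Ki by Cheng–Prusoff, mean of ≥3 independent dose–response experiments.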
# [2] = Percentage unbound in human plasma; assay type: ADME, cell-free
# [3] = Percentage unbound in rat plasma; assay type: ADME, cell-free
# [4] = Percentage unbound in mouse plasma; assay type: ADME, cell-free
# [5] = Apparent permeability across human Caco2 cells at 1 uM after 2 hrs by LC/MS/MS analysis; assay type: ADME, cell-based; details: Caco-2
# [6] = Lipophilicity, log D of the compound at pH 7.4; assay type: physicochemical; details: buffer
# [7] = Clearance in BALB/c mouse at 5 mg/kg, po by LC/MS/MS analysis; assay type: ADME, organism-based; set-up: dose 5 mg/kg, route oral; details: in vivo
# [8] = Half life in BALB/c mouse at 1 mg/kg, iv and 5 mg/kg, po by LC/MS/MS analysis; assay type: ADME, organism-based; details: in vivo
# [9] = Thermodynamic solubility of the compound in aqueous solution at pH 7.4; assay type: physicochemical; details: read-out: Therm_solubility
smiles,measurement,setting,value
CN(C)S(=O)(=O)c1cncc(C#Cc2cc(Cl)ccc2OCC(=O)O)c1,Ki,[1],37 nM
same,fraction unbound,[2],0.033
same,fraction unbound,[3],0.057
same,fraction unbound,[4],0.034
same,"Papp at 2 h, 1 µM",[5],1.8 ×10⁻⁶ cm/s
same,logD,[6],-1.4
same,CL/F,[7],13.3 mL/min/kg
same,half-life,[8],4.4 h
same,solubility thermodynamic,[9],193 µg/mL

# From ChEMBL document CHEMBL1914440, “Discovery of potent, selective, and orally bioavailable alkynylphenoxyacetic acid CRTH2 (DP2) receptor antagonists for the treatment of allergic inflammatory diseases” (J Med Chem, 2011)
